Calls of active or inactive are those of the source. The rule behind the calls is not given here.
Legend:
SF-268 [1] = assay: Antiproliferative activity against human SF268 cells after 48 hrs; type: functional, cell-based; conditions: SF-268, 48 h
How it was run: (§1)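 Cells seeded in supplier-recommended growth medium at line-adapted densities (linear signal range), grown 24 h at 37 °C/5% CO2, then exposed to compound; highest concentration 3.16 μM. After 45 h, resazurin (0.2 mg/mL in DPBS) added for 3 h; fluorescence at 590 nm read at 48 h. % efficacy vs untreated cells and cell-free blanks; EC50 by nonlinear regression from at least two independent assays.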

[2] = Antiproliferative activity against human RKOp27IND cells after 48 hrs; type: functional, cell-based; how it was run: as §1
[3] = Antiproliferative activity against human RKOp27 cells after 48 hrs; type: functional, cell-based; conditions: RKOp27, 48 h; how it was run: as §1
DNA = assay: Binding affinity to calf thymus DNA up to 5 mM; type: nucleic-acid assay; conditions: Bos taurus
How it was run: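 UV-vis absorbance shift assay. Stocks of up to 5 mM were made in 5% DMSO or methanol. They were diluted in pH 7 phosphate buffer (5 mM NaH2PO4, 5 mM Na2HPO4, 70 mM NaCl) to give a maximum absorbance of about 1–2. Spectra were taken from 230–600 nm with and without 2 mg/ml calf thymus DNA, and peak shifts were compared.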

[4] = Antiproliferative activity against human KB/HeLa cells after 48 hrs; type: functional, cell-based; how it was run: as §1
SK-OV-3 [5] = assay: Antiproliferative activity against human SKOV3 cells after 48 hrs; type: functional, cell-based; conditions: SK-OV-3, 48 h; how it was run: as §1
NCI-H460 [6] = assay: Antiproliferative activity against human NCI-H460 cells after 48 hrs; type: functional, cell-based; conditions: NCI-H460, 48 h; how it was run: as §1
[7] = Cell cycle arrest in human KB/HeLa cells assessed as accumulation at S phase up to 11 uM after 24 hrs by flow cytometry analysis; type: functional, cell-based
How it was run: (§2)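 Exponentially dividing KB/HeLa cells (ATCC CCL17) were exposed at 37 °C to a range of compound concentrations and compared with untreated controls. Cells were prepared with the CycleTEST PLUS kit. DNA content was measured by flow cytometry (FACSCalibur), and phase distribution was derived with cell cycle analysis software.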

SK-OV-3 [8] = assay: Antiproliferative activity against human SKOV3 cells at 3.16 uM after 48 hrs; type: functional; conditions: SK-OV-3, 48 h
How it was run: (§3)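 Cells were seeded in the supplier-recommended medium and grown 24 h at 37 °C/5% CO2 before compound addition. Resazurin (0.2 mg/mL in DPBS) was added after 45 h, and fluorescence at 590 nm was read at 48 h total. % inhibition at the highest concentration (3.16 μM) was scored against untreated cells and cell-free blanks on each plate. Data came from at least two independent assays.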

[9] = Cell cycle arrest in human KB/HeLa cells assessed as accumulation at S phase at < 6 uM after 24 hrs by flow cytometry analysis; type: functional, cell-based; how it was run: as §2
[10] = Cell cycle arrest in human KB/HeLa cells assessed as accumulation at S phase at < 7 uM after 24 hrs by flow cytometry analysis; type: functional, cell-based; how it was run: as §2
SF-268 [11] = assay: Antiproliferative activity against human SF268 cells at 3.16 uM after 48 hrs; type: functional; conditions: SF-268, 48 h; how it was run: as §3
[12] = Antiproliferative activity against human RKOp27IND cells at 3.16 uM after 48 hrs; type: functional; how it was run: as §3
[13] = Cell cycle arrest in human KB/HeLa cells assessed as accumulation at S phase at < 4 uM after 24 hrs by flow cytometry analysis; type: functional, cell-based; how it was run: as §2
[14] = Antiproliferative activity against human KB/HeLa cells at 3.16 uM after 48 hrs; type: functional; how it was run: as §3
NCI-H460 [15] = assay: Antiproliferative activity against human NCI-H460 cells at 3.16 uM after 48 hrs; type: functional; conditions: NCI-H460, 48 h; how it was run: as §3
[16] = Antiproliferative activity against human RKOp27 cells at 3.16 uM after 48 hrs; type: functional; conditions: RKOp27, 48 h; how it was run: as §3

Row | Structure (SMILES) | EC50 (SF-268 [1]) | EC50 [2] | EC50 [3] | Activity (DNA) | EC50 [4] | EC50 (SK-OV-3 [5]) | EC50 (NCI-H460 [6]) | also measured
1 | CN(C)CCn1nc2c3c(c(N(C)C)ccc31)C(=O)c1ccncc1-2 | 1340 nM | 3060 nM | 2630 nM | Active | 2190 nM | 2080 nM | 770 nM | –
2 | CN(C)CCn1nc2c3c(c(NCCc4ccccn4)ccc31)C(=O)c1ccncc1-2 | – | 3770 nM | 2680 nM | – | – | 1410 nM | 990 nM | –
3 | CN(C)CCSCCNc1ccc2c3c(nn2CCN(C)C)-c2cnccc2C(=O)c13 | 2370 nM | 1790 nM | 920 nM | – | 750 nM | 700 nM | 310 nM | –
4 | CN(C)CCn1nc2c3c(c(NCCCCN4CC4)ccc31)C(=O)c1ccncc1-2 | 420 nM | 1020 nM | 1000 nM | Active | 80 nM | 530 nM | 70 nM | –
5 | CN(C)CCn1nc2c3c(c(NCCC#CCCN4CC4)ccc31)C(=O)c1ccncc1-2 | 240 nM | 350 nM | 70 nM | Active | 140 nM | 310 nM | 60 nM | Activity [7]: inactive
6 | CN(C)CCn1nc2c3c(c(NCCc4c[nH]c5ccccc45)ccc31)C(=O)c1ccncc1-2 | – | 1510 nM | 1330 nM | inactive | – | 1520 nM | 1320 nM | –
7 | CN(C)CCn1nc2c3c(c(NCCCCc4ccc(N(CCCl)CCCl)cc4)ccc31)C(=O)c1ccncc1-2 | 4170 nM | 1630 nM | 1190 nM | – | 2470 nM | – | 3760 nM | inhibition at 3.16 µM (SK-OV-3 [8]): < 30%
8 | CN(C)CCn1nc2c3c(c(NCC/C=C\CCN4CC4)ccc31)C(=O)c1ccncc1-2 | 1710 nM | 1200 nM | 290 nM | – | 430 nM | 1770 nM | 590 nM | Activity [9]: Active
9 | CSCCCNc1ccc2c3c(nn2CCN(C)C)-c2cnccc2C(=O)c13 | – | 4760 nM | 2940 nM | – | – | 1360 nM | 680 nM | –
10 | CN(C)CCn1nc2c3c(c(NCCCCCCOS(C)(=O)=O)ccc31)C(=O)c1ccncc1-2 | 1370 nM | 1930 nM | 510 nM | – | 1670 nM | 3610 nM | 820 nM | –
11 | CN(C)CCn1nc2c3c(c(NCCc4c[nH]cn4)ccc31)C(=O)c1ccncc1-2 | – | 4810 nM | 1330 nM | – | – | 1650 nM | 3020 nM | –
12 | CN(C)CCn1nc2c3c(c(NCC/C=C/CCN4CC4)ccc31)C(=O)c1ccncc1-2 | 2990 nM | 2780 nM | 720 nM | – | 1220 nM | 3220 nM | 690 nM | Activity [10]: Active
13 | c1ccc2nc3ccccc3cc2c1 | – | – | – | Active | – | – | – | –
14 | CN(C)CCn1nc2c3c(c(NCCN4CC4)ccc31)C(=O)c1ccncc1-2 | 690 nM | 1050 nM | 80 nM | – | 70 nM | 390 nM | 80 nM | –
15 | CN(C)CCn1nc2c3c(c(NCCCCOS(C)(=O)=O)ccc31)C(=O)c1ccncc1-2 | – | – | 1180 nM | – | 3170 nM | – | 1070 nM | inhibition at 3.16 µM (SF-268 [11]): < 30%; inhibition at 3.16 µM [12]: < 30%; inhibition at 3.16 µM (SK-OV-3 [8]): < 30%
16 | CN(C)CCn1nc2c3c(c(NCCC#CCCOS(C)(=O)=O)ccc31)C(=O)c1ccncc1-2 | 750 nM | 980 nM | 470 nM | – | 390 nM | 730 nM | 411 nM | –
17 | CN(C)CCn1nc2c3c(c(NCCC#CCCO)ccc31)C(=O)c1ccncc1-2 | 3450 nM | 3230 nM | 1630 nM | Active | 1390 nM | 1210 nM | 680 nM | –
18 | CN(C)CCn1nc2c3c(c(NCC/C=C\CCOS(C)(=O)=O)ccc31)C(=O)c1ccncc1-2 | 3070 nM | 2610 nM | 630 nM | – | 750 nM | 5380 nM | 2180 nM | –
19 | CN(C)CCn1nc2c3c(c(NCCOS(C)(=O)=O)ccc31)C(=O)c1ccncc1-2 | 390 nM | 1830 nM | 170 nM | – | 150 nM | 550 nM | 250 nM | –
20 | O=C1c2c(O)ccc(O)c2C(=O)c2c(NCCNCCO)ccc(NCCNCCO)c21 [MITOXANTRONE] | 320 nM | 760 nM | 90 nM | Active | 360 nM | 120 nM | 120 nM | –
21 | CN(C)CCn1nc2c3c(c(NCCCCCCN4CC4)ccc31)C(=O)c1ccncc1-2 | 760 nM | 1280 nM | 130 nM | Active | 340 nM | 770 nM | 200 nM | Activity [13]: Active
22 | CN(C)CCn1nc2c3c(c(NCCCCCCc4ccc(N(CCCl)CCCl)cc4)ccc31)C(=O)c1ccncc1-2 | – | – | – | – | – | – | – | inhibition at 3.16 µM (SF-268 [11]): < 30%; inhibition at 3.16 µM [14]: < 30%; inhibition at 3.16 µM (NCI-H460 [15]): < 30%; inhibition at 3.16 µM [12]: < 30%; inhibition at 3.16 µM (SK-OV-3 [8]): < 30%; inhibition at 3.16 µM [16]: < 30%
23 | CN(C)CCn1nc2c3c(c(NCCSCCO)ccc31)C(=O)c1ccncc1-2 | 660 nM | 1060 nM | 550 nM | Active | 960 nM | 400 nM | 150 nM | –
24 | CN(C)CCn1nc2c3c(c(NCCC4CCCN4C)ccc31)C(=O)c1ccncc1-2 (stereo unspecified) | – | 460 nM | 370 nM | Active | – | 360 nM | 160 nM | –
25 | CN(C)CCn1nc2c3c(c(NCCc4cccs4)ccc31)C(=O)c1ccncc1-2 | – | 4840 nM | 3120 nM | – | – | 3220 nM | 1470 nM | –
